According to ChEMBL document CHEMBL4184277, “Substitution of terminal amide with 1H-1,2,3-triazole: Identification of unexpected class of potent antibacterial agents” (2018):
Converted amounts (≈) assume the structure as drawn. The source made the active and inactive calls. The calls are words filed in the database; no cut-off is given here.

What was measured:
[1] = tested on: Bacillus subtilis; experiment: Antibacterial activity against Bacillus subtilis ATCC 9372 after 24 hrs by broth microdilution method; assay type: functional; conditions: ATCC 9372, 24 h
Outline: (§1)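 Broth microdilution run to the standard NCCLS-recommended procedure, applied to all newly synthesized compounds, with a panel that included four Gram-positive strains.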

[2] = tested on: Klebsiella pneumoniae; experiment: Antibacterial activity against Klebsiella pneumoniae ATCC 700603 after 24 hrs by broth microdilution method; assay type: functional; conditions: Klebsiella pneumoniae, 700603, 24 h; outline: as §1
[3] = tested on: Staphylococcus aureus; experiment: Antibacterial activity against penicillin-resistant Staphylococcus aureus after 24 hrs by broth microdilution method; assay type: functional
[4] = tested on: Escherichia coli; experiment: Antibacterial activity against Escherichia coli ATCC 25922 after 24 hrs by broth microdilution method; assay type: functional; conditions: ATCC 25922, 24 h; outline: as §1
[5] = tested on: Staphylococcus aureus; experiment: Antibacterial activity against Staphylococcus aureus ATCC 25923 after 24 hrs by broth microdilution method; assay type: functional; conditions: ATCC 25923, 24 h; outline: as §1
[6] = tested on: Staphylococcus aureus; experiment: Antibacterial activity against methicillin-resistant Staphylococcus aureus ATCC 43300 after 24 hrs by broth microdilution method; assay type: functional; conditions: ATCC 43300, 24 h
[7] = molecular target: T1, Cell division protein FtsZ (Bacillus subtilis) (UniProt A5Z1V5); experiment: Inhibition of FtsZ in Bacillus subtilis ATCC 9372 assessed as filamentation
T1 sequence (whole entry): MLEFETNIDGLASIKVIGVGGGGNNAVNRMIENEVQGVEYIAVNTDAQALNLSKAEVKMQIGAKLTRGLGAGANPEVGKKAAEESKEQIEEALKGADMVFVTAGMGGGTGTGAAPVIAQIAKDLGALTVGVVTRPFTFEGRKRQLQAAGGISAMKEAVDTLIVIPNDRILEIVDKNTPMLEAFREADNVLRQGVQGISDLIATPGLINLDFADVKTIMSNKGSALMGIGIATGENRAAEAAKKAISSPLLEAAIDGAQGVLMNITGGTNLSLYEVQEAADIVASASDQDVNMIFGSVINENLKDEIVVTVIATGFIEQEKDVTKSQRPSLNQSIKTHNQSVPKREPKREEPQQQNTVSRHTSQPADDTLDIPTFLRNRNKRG

[8] = molecular target: T2, Cell division protein FtsZ (Staphylococcus aureus) (UniProt P0A031); experiment: Inhibition of FtsZ in Staphylococcus aureus assessed as ballooning
T2 sequence (whole entry): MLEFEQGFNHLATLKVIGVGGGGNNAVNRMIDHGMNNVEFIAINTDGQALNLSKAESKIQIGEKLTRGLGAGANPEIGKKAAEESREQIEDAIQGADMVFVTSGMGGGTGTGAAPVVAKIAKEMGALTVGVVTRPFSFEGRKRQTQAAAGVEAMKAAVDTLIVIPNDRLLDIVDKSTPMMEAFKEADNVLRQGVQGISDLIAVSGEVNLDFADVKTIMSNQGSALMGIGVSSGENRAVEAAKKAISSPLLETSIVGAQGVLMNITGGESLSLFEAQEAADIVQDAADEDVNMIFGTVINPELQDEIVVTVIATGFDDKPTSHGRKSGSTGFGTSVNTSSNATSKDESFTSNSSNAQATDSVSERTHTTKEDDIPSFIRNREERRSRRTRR

[9] = molecular target: T1, Cell division protein FtsZ (Bacillus subtilis); experiment: Inhibition of FtsZ in Bacillus subtilis ATCC 9372 assessed as filamentation at 1 ug/ml

## Cc1ccc(COc2cccc(Cn3cncn3)c2)cc1
[1]
  MIC: > 64 µg/mL
[2]
  MIC: > 64 µg/mL
[3]
  MIC: > 64 µg/mL
[4]
  MIC: > 64 µg/mL
[5]
  MIC: > 64 µg/mL
[6]
  MIC: > 64 µg/mL

## c1ccc(COc2cccc(-c3c[nH]nn3)c2)cc1
[1]
  MIC: > 64 µg/mL
[2]
  MIC: 64 µg/mL (≈ 255 µM)
[3]
  MIC: > 64 µg/mL
[4]
  MIC: > 64 µg/mL
[5]
  MIC: > 64 µg/mL
[6]
  MIC: > 64 µg/mL

## O=c1[nH]nc(-c2cccc(OCc3ccccc3)c2)o1
[1]
  MIC: > 64 µg/mL
[2]
  MIC: > 64 µg/mL
[3]
  MIC: > 64 µg/mL
[4]
  MIC: > 64 µg/mL
[5]
  MIC: > 64 µg/mL
[6]
  MIC: > 64 µg/mL

## Clc1cccc(COc2cccc(Cn3cnnn3)c2)c1
[1]
  MIC: > 64 µg/mL
[2]
  MIC: > 64 µg/mL
[3]
  MIC: > 64 µg/mL
[4]
  MIC: > 64 µg/mL
[5]
  MIC: > 64 µg/mL
[6]
  MIC: > 64 µg/mL

## CCCCCCCCOc1cccc(-c2c[nH]nn2)c1
[1]
  MIC: 2 µg/mL (≈ 7.32 µM)
[2]
  MIC: 4 µg/mL (≈ 14.6 µM)
[3]
  MIC: 4 µg/mL (≈ 14.6 µM)
[7]
  inhibition: inactive
[4]
  MIC: > 64 µg/mL
[5]
  MIC: 4 µg/mL (≈ 14.6 µM)
[6]
  MIC: 4 µg/mL (≈ 14.6 µM)
[8]
  inhibition: Active

## CCCCC(CC)COc1cccc(-c2ncno2)c1 (racemic)
[1]
  MIC: > 64 µg/mL
[2]
  MIC: > 64 µg/mL
[3]
  MIC: > 64 µg/mL
[4]
  MIC: > 64 µg/mL
[5]
  MIC: > 64 µg/mL
[6]
  MIC: > 64 µg/mL

## CCCCC(CC)COc1cccc(-c2c[nH]nn2)c1 (racemic)
[1]
  MIC: 2 µg/mL (≈ 7.32 µM)
[2]
  MIC: 4 µg/mL (≈ 14.6 µM)
[3]
  MIC: 4 µg/mL (≈ 14.6 µM)
[4]
  MIC: > 64 µg/mL
[5]
  MIC: 2 µg/mL (≈ 7.32 µM)
[9]
  inhibition: inactive
[6]
  MIC: 4 µg/mL (≈ 14.6 µM)
[8]
  inhibition: Active

## Cc1cccc(COc2ccc(F)c(-c3c[nH]nn3)c2F)c1
[1]
  MIC: 32 µg/mL (≈ 106 µM)
[2]
  MIC: 64 µg/mL (≈ 212 µM)
[3]
  MIC: 32 µg/mL (≈ 106 µM)
[4]
  MIC: > 64 µg/mL
[5]
  MIC: 32 µg/mL (≈ 106 µM)
[6]
  MIC: 16 µg/mL (≈ 53.1 µM)

## NC(=O)c1c(F)ccc(OCc2nc(-c3ccc(Cl)cc3)c(Br)o2)c1F
[6]
  MIC: 0.06 µg/mL (≈ 0.135 µM)

## CCCCC(CC)COc1cccc(-c2nnco2)c1 (racemic)
[1]
  MIC: 16 µg/mL (≈ 58.3 µM)
[2]
  MIC: 16 µg/mL (≈ 58.3 µM)
[4]
  MIC: > 64 µg/mL
[5]
  MIC: 32 µg/mL (≈ 117 µM)

## NC(=O)c1c(F)ccc(OCc2nc3cc(Cl)cnc3s2)c1F
[1]
  MIC: 0.25 µg/mL (≈ 0.703 µM)
[2]
  MIC: 0.25 µg/mL (≈ 0.703 µM)
[3]
  MIC: 0.5 µg/mL (≈ 1.41 µM)
[4]
  MIC: > 64 µg/mL
[5]
  MIC: 0.5 µg/mL (≈ 1.41 µM)
[6]
  MIC: 1 µg/mL (≈ 2.81 µM)

## CCCCC(CC)COc1cccc(-c2n[nH]c(=O)o2)c1 (racemic)
[1]
  MIC: 4 µg/mL (≈ 13.8 µM)
[2]
  MIC: 4 µg/mL (≈ 13.8 µM)
[3]
  MIC: 8 µg/mL (≈ 27.6 µM)
[7]
  inhibition: inactive
[4]
  MIC: > 64 µg/mL
[5]
  MIC: 4 µg/mL (≈ 13.8 µM)
[6]
  MIC: 8 µg/mL (≈ 27.6 µM)
[8]
  inhibition: Active

## Fc1cccc(COc2ccc(F)c(-c3c[nH]nn3)c2F)c1
[1]
  MIC: > 64 µg/mL
[2]
  MIC: > 64 µg/mL
[3]
  MIC: 64 µg/mL (≈ 210 µM)
[4]
  MIC: > 64 µg/mL
[5]
  MIC: 64 µg/mL (≈ 210 µM)
[6]
  MIC: > 64 µg/mL

## Cc1cccc(COc2cccc(Cn3cncn3)c2)c1
[1]
  MIC: > 64 µg/mL
[2]
  MIC: > 64 µg/mL
[3]
  MIC: > 64 µg/mL
[4]
  MIC: > 64 µg/mL
[5]
  MIC: > 64 µg/mL
[6]
  MIC: > 64 µg/mL

## Fc1ccc(OCc2nc(-c3ccc(Cl)cc3)c(Br)o2)c(F)c1-c1c[nH]nn1
[1]
  MIC: > 64 µg/mL
[2]
  MIC: > 64 µg/mL
[3]
  MIC: > 64 µg/mL
[4]
  MIC: > 64 µg/mL
[5]
  MIC: > 64 µg/mL
[6]
  MIC: > 64 µg/mL

## Cc1ccc(COc2cccc(-c3c[nH]nn3)c2)cc1
[1]
  MIC: > 64 µg/mL
[2]
  MIC: > 64 µg/mL
[3]
  MIC: > 64 µg/mL
[4]
  MIC: > 64 µg/mL
[5]
  MIC: 32 µg/mL (≈ 121 µM)
[6]
  MIC: > 64 µg/mL

## CCCCC(CC)COc1cccc(-c2cn(C)nn2)c1 (stereo unspecified)
[1]
  MIC: 32 µg/mL (≈ 111 µM)
[2]
  MIC: 4 µg/mL (≈ 13.9 µM)
[3]
  MIC: > 64 µg/mL
[4]
  MIC: > 64 µg/mL
[5]
  MIC: 64 µg/mL (≈ 223 µM)
[6]
  MIC: 32 µg/mL (≈ 111 µM)

## Fc1ccc(OCc2ccc(Cl)cc2)c(F)c1-c1c[nH]nn1
[1]
  MIC: > 64 µg/mL
[2]
  MIC: > 64 µg/mL
[3]
  MIC: > 64 µg/mL
[4]
  MIC: > 64 µg/mL
[5]
  MIC: > 64 µg/mL
[6]
  MIC: > 64 µg/mL

## CCCCC(CC)COc1cccc(-c2cnn(C)n2)c1 (stereo unspecified)
[1]
  MIC: > 64 µg/mL
[2]
  MIC: > 64 µg/mL
[3]
  MIC: > 64 µg/mL
[4]
  MIC: > 64 µg/mL
[5]
  MIC: > 64 µg/mL
[6]
  MIC: > 64 µg/mL

## CCCCC(CC)COc1ccccc1-c1c[nH]nn1 (stereo unspecified)
[1]
  MIC: 8 µg/mL (≈ 29.3 µM)
[2]
  MIC: 8 µg/mL (≈ 29.3 µM)
[3]
  MIC: 8 µg/mL (≈ 29.3 µM)
[7]
  inhibition: inactive
[4]
  MIC: > 64 µg/mL
[5]
  MIC: 8 µg/mL (≈ 29.3 µM)
[6]
  MIC: 8 µg/mL (≈ 29.3 µM)
[8]
  inhibition: Active
